From ChEMBL document CHEMBL4689842, “EUbOPEN Chemogenomics Library wave 1” (2021)
“And” between values parts separate entries of the source, which are not always exact repeats. Identical values can stand only once.

Test system: U2OS
Assay: Multiplex assay against U2OS
Assay type: toxicity, cell-based
Conditions: human
Procedure, shortened: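 Live cells carried four stains from seeding: Hoechst33342, BioTracker Green Microtubule Cytoskeleton Dye, MitoTracker Red and Annexin V Alexa Fluor 680. They were imaged on a CQ1 microscope at 37°C and 5% CO2 after compound addition. Using CellPathfinder machine-learning gating, cells were split into Hoechst high-intensity objects or normal cells, normal cells into healthy, pyknosed or fragmented nuclei, and pyknosed cells into mitotic or apoptotic; tubulin, mitochondrial-mass and membrane-permeability phenotypes are per cents of healthy-nucleus cells.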

[1] = 12 h, 10 µM, compound concentration 10 uM, replicate 1
[2] = 12 h, 10 µM, compound concentration 10 uM, replicate 2
[3] = 24 h, 10 µM, compound concentration 10 uM, replicate 1
[4] = 24 h, 10 µM, compound concentration 10 uM, replicate 2
[5] = 12 h, 1 µM, compound concentration 1 uM, replicate 1
[6] = 12 h, 1 µM, compound concentration 1 uM, replicate 2
[7] = 24 h, 1 µM, compound concentration 1 uM, replicate 1
[8] = 24 h, 1 µM, compound concentration 1 uM, replicate 2
[9] = 48 h, 1 µM, compound concentration 1 uM, replicate 1
[10] = 48 h, 1 µM, compound concentration 1 uM, replicate 2
[11] = 48 h, 10 µM, compound concentration 10 uM, replicate 1
[12] = 48 h, 10 µM, compound concentration 10 uM, replicate 2

CN(C)c1ncnc(-c2ccc3nc(Nc4cc(CN5CCN(C(=O)CC(F)(F)F)CC5)ccn4)[nH]c3c2)c1Cl [BAY-440]
Population Apoptotic (%) [1]: 23% | Population Fragmented Nuclei (%) [1]: 5% | Population Healthy Nuclei (%) [1]: 88% and 91% | Population Hoechst High Intensity Objects (%) [1]: 3% and 1% | Population Mitochondria Different-Phenotype (%) [1]: 32% and 17% | Population Mitotic Cells (%) [1]: 76% | Population Normal (%) [1]: 96% and 98% | Population Pyknosed Nuclei (%) [1]: 6% and 3% | Total Cell Count [1]: 204 and 178 | Population Fragmented Nuclei (%) [2]: 10% and 7% | Population Healthy Nuclei (%) [2]: 83% and 90% | Population Hoechst High Intensity Objects (%) [2]: 8% | Population Mitochondria Different-Phenotype (%) [2]: 38% and 19% | Population Mitotic Cells (%) [2]: 66% and 100% | Population Normal (%) [2]: 91% | Population Pyknosed Nuclei (%) [2]: 1% | Total Cell Count [2]: 103 and 116 | Population Apoptotic (%) [3]: 37% and 26% | Population Fragmented Nuclei (%) [3]: 7% and 2% | Population Healthy Nuclei (%) [3]: 81% and 89% | Population Hoechst High Intensity Objects (%) [3]: 3% and 2% | Population Mitotic Cells (%) [3]: 62% and 73% | Population Normal (%) [3]: 96% and 97% | Population Pyknosed Nuclei (%) [3]: 8% | Total Cell Count [3]: 221 and 230 | Population Fragmented Nuclei (%) [4]: 8% and 3% | Population Healthy Nuclei (%) [4]: 79% and 95% | Population Hoechst High Intensity Objects (%) [4]: 6% and 8% | Population Mitochondria Different-Phenotype (%) [4]: 50% and 33% | Population Mitotic Cells (%) [4]: 50% and 100% | Population Normal (%) [4]: 93% and 91% | Population Pyknosed Nuclei (%) [4]: 11% and 1% | Total Cell Count [4]: 108 and 135

CN1CCN(CCOc2cc(OC3CCOCC3)c3c(Nc4c(Cl)ccc5c4OCO5)ncnc3c2)CC1 [SARACATINIB]
Population Apoptotic (%) [5]: 48% | Population Fragmented Nuclei (%) [5]: 15% | Population Healthy Nuclei (%) [5]: 69% | Population Hoechst High Intensity Objects (%) [5]: 5% | Population Membrane Permeable-Phenotype (%) [5]: 5% | Population Mitochondria Different-Phenotype (%) [5]: 20% | Population Mitotic Cells (%) [5]: 51% | Population Normal (%) [5]: 94% | Population Pyknosed Nuclei (%) [5]: 15% | Population Tubulin-Different-Phenotype (%) [5]: 15% | Total Cell Count [5]: 138 | Population Apoptotic (%) [6]: 70% | Population Fragmented Nuclei (%) [6]: 9% | Population Healthy Nuclei (%) [6]: 72% | Population Hoechst High Intensity Objects (%) [6]: 10% | Population Membrane Permeable-Phenotype (%) [6]: 0% | Population Mitochondria Different-Phenotype (%) [6]: 23% | Population Mitotic Cells (%) [6]: 30% | Population Normal (%) [6]: 90% | Population Pyknosed Nuclei (%) [6]: 18% | Population Tubulin-Different-Phenotype (%) [6]: 10% | Population Apoptotic (%) [1]: 63% | Population Fragmented Nuclei (%) [1]: 15% | Population Healthy Nuclei (%) [1]: 57% | Population Hoechst High Intensity Objects (%) [1]: 8% | Population Membrane Permeable-Phenotype (%) [1]: 29% | Population Mitochondria Different-Phenotype (%) [1]: 89% | Population Mitotic Cells (%) [1]: 36% | Population Normal (%) [1]: 91% | Population Pyknosed Nuclei (%) [1]: 26% | Population Tubulin-Different-Phenotype (%) [1]: 100% | Total Cell Count [1]: 184 | Population Apoptotic (%) [2]: 75% | Population Fragmented Nuclei (%) [2]: 9% | Population Healthy Nuclei (%) [2]: 71% | Population Hoechst High Intensity Objects (%) [2]: 7% | Population Membrane Permeable-Phenotype (%) [2]: 21% | Population Mitochondria Different-Phenotype (%) [2]: 100% | Population Mitotic Cells (%) [2]: 25% | Population Normal (%) [2]: 92% | Population Pyknosed Nuclei (%) [2]: 18% | Total Cell Count [2]: 60 | Population Apoptotic (%) [7]: 44% | Population Healthy Nuclei (%) [7]: 71% | Population Hoechst High Intensity Objects (%) [7]: 4% | Population Membrane Permeable-Phenotype (%) [7]: 4% | Population Mitochondria Different-Phenotype (%) [7]: 17% | Population Mitotic Cells (%) [7]: 55% | Population Normal (%) [7]: 95% | Population Pyknosed Nuclei (%) [7]: 13% | Population Tubulin-Different-Phenotype (%) [7]: 11% | Total Cell Count [7]: 139 | Population Apoptotic (%) [8]: 50% | Population Fragmented Nuclei (%) [8]: 14% | Population Healthy Nuclei (%) [8]: 67% | Population Hoechst High Intensity Objects (%) [8]: 8% | Population Membrane Permeable-Phenotype (%) [8]: 6% | Population Mitochondria Different-Phenotype (%) [8]: 13% | Population Mitotic Cells (%) [8]: 50% | Population Normal (%) [8]: 91% | Population Pyknosed Nuclei (%) [8]: 18% | Population Tubulin-Different-Phenotype (%) [8]: 4% | Population Apoptotic (%) [3]: 76% | Population Fragmented Nuclei (%) [3]: 18% | Population Healthy Nuclei (%) [3]: 60% | Population Hoechst High Intensity Objects (%) [3]: 5% | Population Membrane Permeable-Phenotype (%) [3]: 35% | Population Mitochondria Different-Phenotype (%) [3]: 97% | Population Mitotic Cells (%) [3]: 23% | Population Normal (%) [3]: 94% | Population Pyknosed Nuclei (%) [3]: 20% | Population Tubulin-Different-Phenotype (%) [3]: 100% | Total Cell Count [3]: 224 | Population Apoptotic (%) [4]: 85% | Population Fragmented Nuclei (%) [4]: 11% | Population Healthy Nuclei (%) [4]: 54% | Population Hoechst High Intensity Objects (%) [4]: 8% | Population Membrane Permeable-Phenotype (%) [4]: 21% | Population Mitochondria Different-Phenotype (%) [4]: 96% | Population Mitotic Cells (%) [4]: 14% | Population Normal (%) [4]: 91% | Population Pyknosed Nuclei (%) [4]: 34% | Population Tubulin-Different-Phenotype (%) [4]: 93% | Total Cell Count [4]: 70 | Population Apoptotic (%) [9]: 56% | Population Fragmented Nuclei (%) [9]: 13% | Population Healthy Nuclei (%) [9]: 67% | Population Hoechst High Intensity Objects (%) [9]: 5% | Population Membrane Permeable-Phenotype (%) [9]: 5% | Population Mitochondria Different-Phenotype (%) [9]: 12% | Population Mitotic Cells (%) [9]: 44% | Population Normal (%) [9]: 94% | Population Pyknosed Nuclei (%) [9]: 18% | Population Tubulin-Different-Phenotype (%) [9]: 7% | Population Apoptotic (%) [10]: 38% | Population Fragmented Nuclei (%) [10]: 10% | Population Healthy Nuclei (%) [10]: 73% | Population Hoechst High Intensity Objects (%) [10]: 6% | Population Membrane Permeable-Phenotype (%) [10]: 13% | Population Mitochondria Different-Phenotype (%) [10]: 16% | Population Mitotic Cells (%) [10]: 61% | Population Normal (%) [10]: 93% | Population Pyknosed Nuclei (%) [10]: 15% | Population Tubulin-Different-Phenotype (%) [10]: 14% | Population Apoptotic (%) [11]: 70% | Population Fragmented Nuclei (%) [11]: 24% | Population Healthy Nuclei (%) [11]: 36% | Population Hoechst High Intensity Objects (%) [11]: 7% | Population Membrane Permeable-Phenotype (%) [11]: 36% | Population Mitochondria Different-Phenotype (%) [11]: 88% | Population Mitotic Cells (%) [11]: 29% | Population Normal (%) [11]: 92% | Population Pyknosed Nuclei (%) [11]: 38% | Population Tubulin-Different-Phenotype (%) [11]: 96% | Total Cell Count [11]: 278 | Population Apoptotic (%) [12]: 73% | Population Fragmented Nuclei (%) [12]: 9% | Population Healthy Nuclei (%) [12]: 53% | Population Hoechst High Intensity Objects (%) [12]: 15% | Population Membrane Permeable-Phenotype (%) [12]: 48% | Population Mitochondria Different-Phenotype (%) [12]: 100% | Population Mitotic Cells (%) [12]: 26% | Population Normal (%) [12]: 84% | Population Pyknosed Nuclei (%) [12]: 37% | Population Tubulin-Different-Phenotype (%) [12]: 90% | Total Cell Count [12]: 89
